Results of several laboratories.
Compare with care: the assays were run in different laboratories.
Target: Muscle, skeletal receptor tyrosine-protein kinase (MUSK, Homo sapiens, UniProt O15146)
Residues used in one study (O15146 24-869): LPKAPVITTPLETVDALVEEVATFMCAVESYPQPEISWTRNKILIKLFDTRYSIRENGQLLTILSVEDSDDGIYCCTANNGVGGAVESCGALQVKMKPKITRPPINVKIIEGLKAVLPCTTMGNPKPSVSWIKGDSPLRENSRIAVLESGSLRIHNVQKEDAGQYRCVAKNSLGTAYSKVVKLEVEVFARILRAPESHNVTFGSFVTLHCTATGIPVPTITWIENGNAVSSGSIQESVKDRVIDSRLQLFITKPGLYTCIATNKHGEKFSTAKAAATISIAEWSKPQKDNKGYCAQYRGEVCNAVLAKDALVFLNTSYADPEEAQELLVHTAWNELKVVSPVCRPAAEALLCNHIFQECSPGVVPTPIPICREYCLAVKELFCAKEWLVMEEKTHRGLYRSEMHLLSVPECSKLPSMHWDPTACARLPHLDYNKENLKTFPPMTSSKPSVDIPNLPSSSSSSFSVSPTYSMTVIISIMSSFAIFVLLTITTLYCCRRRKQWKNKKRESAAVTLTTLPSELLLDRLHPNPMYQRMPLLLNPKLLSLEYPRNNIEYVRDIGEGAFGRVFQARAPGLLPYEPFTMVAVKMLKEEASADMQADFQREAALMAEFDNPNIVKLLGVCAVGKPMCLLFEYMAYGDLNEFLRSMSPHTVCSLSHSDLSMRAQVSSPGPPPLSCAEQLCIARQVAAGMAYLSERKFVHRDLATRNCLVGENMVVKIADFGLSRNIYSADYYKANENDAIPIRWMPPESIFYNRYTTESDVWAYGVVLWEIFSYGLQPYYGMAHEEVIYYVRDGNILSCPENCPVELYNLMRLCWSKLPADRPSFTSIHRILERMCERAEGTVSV

CN1CCN(C(=O)c2ccc(NC(=O)Nc3ccc(N(C)c4ccnc(Nc5ccc(CS(C)(=O)=O)cc5)n4)cc3)cc2)CC1  remaining binding (binding, competition with immobilised ligand; 1 µM): 11%
CC(C)S(=O)(=O)c1ccc2nccc(Nc3ccc4sc(C5CCCC5)nc4c3)c2c1  activity vs control (enzyme activity, inhibitor; 1 µM): 101%
C#Cc1cc(-c2cc(Nc3nc(N[C@@H](C)c4ccc(F)cn4)ncc3Cl)n[nH]2)ccc1C=O  inhibition (enzyme activity, inhibitor; 0.2 µM): 100%
C=CC(=O)N1CCC([C@@H]2CCNc3c(C(N)=O)c(-c4ccc(Oc5ccccc5)cc4)nn32)CC1  inhibition (enzyme activity, inhibitor; 1 µM): 16%
CCCCC(=O)Nc1ccc(-c2ccc3ncn(CCC)c(=O)c3c2)cn1  remaining binding (binding, competition with immobilised ligand; 0.5 µM): 93%
Cc1ccc(NC(=O)c2ccnc(C(F)(F)F)c2)cc1-c1cc(OCCO)nc(N2CCOCC2)c1  remaining binding (binding, competition with immobilised ligand; 1 µM): 91%
CO[C@@H]1[C@H](N(C)C(=O)c2ccccc2)C[C@H]2O[C@]1(C)n1c3ccccc3c3c4c(c5c6ccccc6n2c5c31)C(=O)NC4  inhibition (enzyme activity, inhibitor; 1 µM): 0%
C1=C/COCc2cc(ccc2OCCN2CCCC2)Nc2nccc(n2)-c2cccc(c2)COC/1  remaining binding (binding; 0.1 µM): 89%
